From ChEMBL document CHEMBL3351868, “Structure-affinity relationships and pharmacological characterization of new alkyl-resorcinol cannabinoid receptor ligands: Identification of a dual cannabinoid receptor/TRPA1 channel agonist” (Bioorg Med Chem, 2014) come the findings set out here.

By pKi is commonly meant the negative decadic logarithm of the Ki, by convention in mol/L. What is called Emax is the greatest response seen or fitted, relative to the assay's reference. As usually defined, the pEC50 is −log10 of the EC50, conventionally taken in molar units. What is called pIC50 is −log10 of the IC50, conventionally taken in molar units.

pEC50, pIC50, pKi: −log10 of the molar value. The source made the active and inactive calls. The rule behind the calls is not given here.

For series [1], the system named is Mus musculus. Kind of series: Toxicity in Swiss-Webster mouse formalin-induced pain model assessed as induction of abdominal writhing at >4 mg/kg, ip. Type of series: organism-based, Abdomen. Conditions: in vivo. In outline:
(§1)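 Mice received compound or vehicle (0.9% NaCl) i.p. 10 min before formalin (1.25%) injected subcutaneously into the hind paw. Lifting, favouring, licking, shaking and flinching were scored blind as total duration per 5-min bin over 60 min. 8-10 animals per group; one-way ANOVA with Bonferroni test.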
(In general: In writhing tests, fewer writhes than in controls are read as antinociception.)

Series [2] concerns the target T1, Cannabinoid receptor 1 (Homo sapiens, UniProt P21554). Kind of series: Displacement of [3H]CP-55,940 from human recombinant CB1 receptor expressed in HEK293 cell membranes. A general note: Displacement assays read how much labelled ligand stays bound in the presence of the test substance.
Series [3] concerns the target T2, Cannabinoid receptor 2 (Homo sapiens, UniProt P34972). The experiment in a line: Agonist activity at human recombinant CB2 receptor expressed in CHO cell membranes assessed as stimulation of [35S]GTPgammaS binding relative to basal level. Type of series: functional. In outline: (§2)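 Membranes from CHO cells stably expressing human CB1 or CB2, 50 µg protein per well, in Tris buffer with 100 mM NaCl, 5 mM MgCl2, 1 mM DTT, 1 mM EDTA, 0.1% BSA, pH 7.4. Incubated 60 min at 30°C with 0.1 nM [35S]GTPγS, 30 µM GDP and compound in DMSO. Nonspecific binding defined with 30 µM GTPγS. Filtration and scintillation counting. Percent change relative to DMSO control, n=6. EC50/Emax from sigmoidal fit.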
(Binding of GTPγS marks nucleotide exchange on a G protein.)

The target in series [4] is T1, Cannabinoid receptor 1. The experiment in a line: Agonist activity at human recombinant CB1 receptor expressed in CHO cell membranes by [35S]GTPgammaS binding assay. Format: functional. The gist of the method: as §2
Series [5] has as its target T3, Transient receptor potential cation channel subfamily V member 1 (Homo sapiens, UniProt Q8NER1). Kind of series: Agonist activity at human recombinant TRPV1 expressed in HEK293 cells assessed as increase in intracellular calcium level by fluorescence assay. Format: cell-based. In outline: (§3)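 HEK293 cells stably expressing human TRPV1 were loaded with Fluo-4-AM (4 µM, 1 h, room temperature). Cells stirred in Tyrode's buffer pH 7.4; fluorescence read at ex 488/em 516 nm, 25 °C. Wild-type HEK293 response subtracted. Efficacy as percent of 4 µM ionomycin. EC50 from sigmoidal fit, n=3.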

The nature of series [6]: Cytotoxicity against mouse NIH/3T3 cells after 24 hrs by neutral red assay. Type of series: cell-based. Conditions: NIH3T3, 24 h. In outline:
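NIH3T3 mouse fibroblasts in DMEM with 10% FCS were seeded and after 24 h exposed to compound in DMSO (5-200 µM, six replicates) for 24 h. Viability measured by neutral red uptake (3 h dye incubation, then acetic acid/ethanol extraction). IC50 derived.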

The target of series [7] is T2, Cannabinoid receptor 2. Kind of series: Displacement of [3H]CP-55,940 from human recombinant CB2 receptor expressed in HEK293 cell membranes.
Series [8] deals with T4, Transient receptor potential cation channel subfamily A member 1 (Rattus norvegicus, UniProt Q6RI86). Kind of series: Antagonist activity at rat recombinant TRPA1 expressed in HEK293 cells assessed as reduction in isothiocynate-induced increase in intracellular calcium response by fluorescence assay. Format: cell-based. The gist of the method: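 Rat TRPA1-HEK293 cells loaded with Fluo-4 in Tyrode's buffer pH 7.4, 25 °C. Compound given as a 5 min pre-incubation before 100 µM allyl isothiocyanate. IC50 for half-maximal inhibition of the agonist-evoked [Ca2+]i rise, n=3.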
T4 sequence (Q6RI86 whole entry): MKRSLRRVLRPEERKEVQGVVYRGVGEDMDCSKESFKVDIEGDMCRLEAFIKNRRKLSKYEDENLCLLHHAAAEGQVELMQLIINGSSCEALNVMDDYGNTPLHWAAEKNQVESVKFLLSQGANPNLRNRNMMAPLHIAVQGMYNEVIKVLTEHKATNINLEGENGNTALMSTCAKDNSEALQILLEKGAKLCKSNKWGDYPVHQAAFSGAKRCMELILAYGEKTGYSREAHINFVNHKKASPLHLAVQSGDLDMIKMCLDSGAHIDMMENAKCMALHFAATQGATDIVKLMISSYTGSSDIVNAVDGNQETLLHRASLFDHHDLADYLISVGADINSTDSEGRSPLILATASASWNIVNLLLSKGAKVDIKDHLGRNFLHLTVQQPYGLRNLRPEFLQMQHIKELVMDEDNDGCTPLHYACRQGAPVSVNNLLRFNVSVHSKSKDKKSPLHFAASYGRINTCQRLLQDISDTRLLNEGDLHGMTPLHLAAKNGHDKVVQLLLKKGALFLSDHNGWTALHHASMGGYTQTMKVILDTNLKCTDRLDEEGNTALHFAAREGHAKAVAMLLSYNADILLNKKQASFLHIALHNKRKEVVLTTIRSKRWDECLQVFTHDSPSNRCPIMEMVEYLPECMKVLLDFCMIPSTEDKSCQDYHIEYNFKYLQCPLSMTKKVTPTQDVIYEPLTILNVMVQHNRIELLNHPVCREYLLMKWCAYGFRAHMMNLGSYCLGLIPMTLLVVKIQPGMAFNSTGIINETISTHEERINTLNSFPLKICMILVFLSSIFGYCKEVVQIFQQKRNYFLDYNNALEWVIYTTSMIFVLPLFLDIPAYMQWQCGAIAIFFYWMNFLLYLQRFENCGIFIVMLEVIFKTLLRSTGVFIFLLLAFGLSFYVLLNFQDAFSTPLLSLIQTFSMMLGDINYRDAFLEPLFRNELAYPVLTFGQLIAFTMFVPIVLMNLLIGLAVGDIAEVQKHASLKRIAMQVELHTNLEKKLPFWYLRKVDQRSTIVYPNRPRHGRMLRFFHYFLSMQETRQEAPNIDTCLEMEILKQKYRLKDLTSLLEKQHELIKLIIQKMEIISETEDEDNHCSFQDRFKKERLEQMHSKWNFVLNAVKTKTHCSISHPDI

The target in series [9] is T4, Transient receptor potential cation channel subfamily A member 1. Kind of series: Agonist activity at rat recombinant TRPA1 expressed in HEK293 cells assessed as increase in intracellular calcium level by fluorescence assay. Type of series: cell-based. The gist of the method: (§4)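 HEK293 cells stably expressing rat TRPA1 were loaded with Fluo-4-AM (4 µM, 1 h, room temperature). Cells stirred in Tyrode's buffer pH 7.4; [Ca2+]i fluorescence read at ex 488/em 516 nm, 25 °C. Wild-type HEK293 response subtracted. Efficacy as percent of 100 µM allyl isothiocyanate. EC50 from sigmoidal fit, n=3.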

Series [10] concerns the target T1, Cannabinoid receptor 1. Kind of series: Agonist activity at human recombinant CB1 receptor expressed in CHO cell membranes assessed as stimulation of [35S]GTPgammaS binding relative to basal level. Format: functional. The gist of the method:
as §2

Series [11] relates to Mus musculus. The experiment in a line: Antinociceptive activity in Swiss-Webster mouse assessed as reduction in second phase of formalin-induced nociceptive behavior at 3 and 4 mg/kg, ip. Type of series: functional, organism-based. Also noted: dose 4 mg/kg. In outline: as §1
The species entered for series [12] is Homo sapiens. The experiment in a line: Selectivity index, ratio of Ki for human recombinant CB2 receptor to Ki for human recombinant CB1 receptor.
The target in series [13] is T3, Transient receptor potential cation channel subfamily V member 1. Kind of series: Agonist activity at human recombinant TRPV1 expressed in HEK293 cells assessed as increase in intracellular calcium level by fluorescence assay relative to ionomycin. Format: cell-based. In outline:
as §3

Series [14] addresses T2, Cannabinoid receptor 2. The experiment in a line: Agonist activity at human recombinant CB2 receptor expressed in CHO cell membranes by [35S]GTPgammaS binding assay. Type of series: functional. In outline:
as §2

For series [15], the system named is Mus musculus. Kind of series: Antinociceptive activity in Swiss-Webster mouse assessed as reduction in second phase of formalin-induced nociceptive behavior at 4 mg/kg, ip after 40 mins. Format: functional, organism-based. Also noted: dose 4 mg/kg. In outline: as §1
For series [16], the target named is Transient receptor potential cation channel subfamily A member 1 (Rattus norvegicus) (UniProt Q6RI86). Kind of series: Agonist activity at rat recombinant TRPA1 expressed in HEK293 cells assessed as increase in intracellular calcium level by fluorescence assay relative to isothiocyanate. Type of series: cell-based. In outline: as §4
Transient receptor potential cation channel subfamily A member 1 (Rattus norvegicus), sequence (Q6RI86 whole entry): as above
Series [17] is filed under the species Homo sapiens. Kind of series: Selectivity index, ratio of Ki for human recombinant CB1 receptor to Ki for human recombinant CB2 receptor.
The target in series [18] is T3, Transient receptor potential cation channel subfamily V member 1. The experiment in a line: Antagonist activity against human recombinant TRPV1 expressed in HEK293 cells assessed as reduction in capsaicin-induced intracellular calcium response pre-incubated 5 mins before capsaicin addition by fluorescence assay. Format: cell-based. The gist of the method: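 Human TRPV1-HEK293 cells loaded with Fluo-4 in Tyrode's buffer pH 7.4, 25 °C. Compound added 5 min before 0.1 µM capsaicin. IC50 taken as half-maximal inhibition of the capsaicin-induced [Ca2+]i rise, n=3.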

The next series has as its system COS-7. The experiment in a line: Inhibition of MGL in African green monkey COS7 cells cytosolic fraction assessed as reduction in 2-arachidonoyl-[3H]-glycerol hydrolysis at 1 uM by scintillation counting method. Format: cell-based. Particulars: Chlorocebus aethiops.

T2 sequence (P34972 whole entry): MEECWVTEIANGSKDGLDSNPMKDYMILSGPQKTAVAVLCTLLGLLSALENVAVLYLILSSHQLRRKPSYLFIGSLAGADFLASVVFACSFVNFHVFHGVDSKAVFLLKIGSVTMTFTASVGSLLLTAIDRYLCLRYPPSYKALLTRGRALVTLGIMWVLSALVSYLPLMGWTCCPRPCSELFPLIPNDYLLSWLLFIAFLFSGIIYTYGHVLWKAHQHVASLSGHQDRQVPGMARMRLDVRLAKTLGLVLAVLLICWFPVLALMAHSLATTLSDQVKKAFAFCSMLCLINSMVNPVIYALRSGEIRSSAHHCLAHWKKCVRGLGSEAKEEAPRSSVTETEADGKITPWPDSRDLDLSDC
T1 sequence (P21554 whole entry): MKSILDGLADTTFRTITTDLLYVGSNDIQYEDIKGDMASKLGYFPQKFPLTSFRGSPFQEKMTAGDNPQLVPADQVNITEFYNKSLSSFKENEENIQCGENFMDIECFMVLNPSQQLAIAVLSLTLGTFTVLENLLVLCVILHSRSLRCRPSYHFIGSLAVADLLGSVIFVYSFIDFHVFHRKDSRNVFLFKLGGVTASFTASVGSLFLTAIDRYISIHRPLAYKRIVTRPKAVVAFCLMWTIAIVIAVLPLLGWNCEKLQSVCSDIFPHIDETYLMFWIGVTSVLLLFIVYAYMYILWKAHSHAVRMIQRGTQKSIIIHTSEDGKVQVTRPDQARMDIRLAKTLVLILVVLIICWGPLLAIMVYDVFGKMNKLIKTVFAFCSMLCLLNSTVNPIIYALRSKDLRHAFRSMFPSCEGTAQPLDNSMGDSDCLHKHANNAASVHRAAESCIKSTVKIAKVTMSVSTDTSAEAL
T3 sequence (Q8NER1 whole entry): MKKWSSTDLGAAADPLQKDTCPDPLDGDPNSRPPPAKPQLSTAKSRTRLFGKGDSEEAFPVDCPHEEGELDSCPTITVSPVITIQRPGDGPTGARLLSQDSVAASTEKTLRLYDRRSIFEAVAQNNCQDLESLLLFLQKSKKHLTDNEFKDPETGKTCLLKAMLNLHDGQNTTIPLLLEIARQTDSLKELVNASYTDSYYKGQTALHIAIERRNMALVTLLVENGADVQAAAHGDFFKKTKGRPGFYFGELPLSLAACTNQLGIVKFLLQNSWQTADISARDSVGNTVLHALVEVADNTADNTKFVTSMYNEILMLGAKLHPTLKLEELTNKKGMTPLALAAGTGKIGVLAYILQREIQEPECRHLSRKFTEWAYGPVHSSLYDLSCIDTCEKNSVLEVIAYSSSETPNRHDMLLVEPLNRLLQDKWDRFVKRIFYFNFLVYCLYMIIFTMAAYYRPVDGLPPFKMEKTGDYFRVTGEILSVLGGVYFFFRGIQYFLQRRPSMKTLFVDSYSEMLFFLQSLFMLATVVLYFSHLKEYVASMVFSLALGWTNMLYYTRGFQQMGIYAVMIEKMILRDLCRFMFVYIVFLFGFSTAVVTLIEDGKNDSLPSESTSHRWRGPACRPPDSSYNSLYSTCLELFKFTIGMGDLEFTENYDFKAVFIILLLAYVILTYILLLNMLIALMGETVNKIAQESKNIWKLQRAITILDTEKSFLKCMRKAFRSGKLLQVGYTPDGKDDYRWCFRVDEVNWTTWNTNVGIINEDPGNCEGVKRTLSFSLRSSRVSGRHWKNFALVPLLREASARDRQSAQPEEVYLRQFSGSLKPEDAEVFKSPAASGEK

On to `C=CCNC(=O)CCCCCCCOc1cc(O)cc(C(C)(C)CCCCCC)c1`, for which the Activity result with Mus musculus [1] was “Toxic”. For the same compound, the pKi was 8.14 on Cannabinoid receptor 1 [2] and 8.13 on Cannabinoid receptor 2 [7]. Also, the Emax on Cannabinoid receptor 2 [3] was 13.4%; on Cannabinoid receptor 1 [10], 60.6%. For the same compound, the pEC50 at Cannabinoid receptor 1 [4] is 6.86; in series [5], 5.16; in [9] it was 5.57; at Cannabinoid receptor 2 [14], 7.35. The pIC50 was 3.73 in series [6], 5.13 in series [8] and 4.62 in [18]. For the same compound, the outcome in the series with Mus musculus [11] and in the series on Mus musculus [15] was Active. Further, the Ratio Ki in the series filed under Homo sapiens [12] was 1.02; in the series filed under Homo sapiens [17], 0.98. The Efficacy in series [13] came out at 18.6%; in series [16] it was 51.3%.
In the case of `CCCCCCCCCCC[C@@H](C[C@@H]1OC(=O)[C@H]1CCCCCC)OC(=O)CNC=O`, the Imax with COS-7 is 60%.
